Data reported in article PMC7034990 (Science Advances, 2020).

How the values were obtained:
[1] = biological target: T1, F508del-CFTR in CFBE41o− cells (Homo sapiens, UniProt P13569, DEL508-508); assay: F508del-CFTR half-life after cycloheximide block of protein synthesis; assay type: cell-based; details: 24 hours of treatment then cycloheximide, ARN23765 1 nM, VX-809 1 μM
[2] = system: F508del/F508del cultured bronchial epithelia; assay: Apical fluid pH measurement on CF bronchial epithelia; assay type: cell-based, human; details: 24 hours
Method in brief: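 CF bronchial epithelia at air-liquid interface were treated 24 h with correctors or DMSO vehicle. The apical side then received 75 μl low-buffer modified PBS (pH 7.35) containing 100 μM CPT-cAMP and 1 μM VX-770, for 3 h at 37°C, 5% CO2. The recovered fluid was mixed with SNARF-1 (final 0.1 mg/ml), excited at 544 nm, and the 590/640 nm emission ratio converted to pH by calibration curve.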

[3] = system: bronchial epithelial cells (F508del/F508del, F508del/other mutation, non-CF); assay: TEEC/PD technique; assay type: cell-based, human; details: for F508del-CFTR function, ∆Ieq: 10 nM
Method in brief: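 CF and non-CF primary bronchial epithelia at air-liquid interface on 0.33-cm2 inserts were treated 24 h at 37°C, 5% CO2. Measurements used Coon's F12 with NaHCO3 replaced by 20 mM Na-Hepes (pH 7.3), after 1 h equilibration. TEER and PD were read at baseline, after apical amiloride 10 μM, forskolin 10 μM + genistein 50 μM bilateral, then apical PPQ102 30 μM, 10 min each. Ieq came from Ohm's law; ∆Ieq = change on PPQ102.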

[4] = system: F508del-CFTR CFBE41o− cells; assay: HS-YFP assay in CFBE41o− cells expressing F508del-CFTR; assay type: cell-based
[5] = biological target: T1, F508del-CFTR in CFBE41o− cells; assay: Thermoaggregation assay of mutant CFTR in cell lysates; assay type: cell-based; details: lysates heat-denatured at 28° to 70°C; ARN23765 1 nM, VX-809 1 μM
Method in brief: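 F508del-CFTR CFBE41o− cells were treated 24 h; wild-type CFTR CFBE41o− cells were run in parallel. Confluent cells received cycloheximide (150 μg/ml) for 2 h, were lysed in RIPA on ice and cleared at 15,000g, 10 min, 4°C. Lysate (50 μg) was heated 15 min at 28–70°C. Aggregates were removed at 15,000g, 15 min, 4°C; soluble CFTR was immunoblotted and normalised to HSP90AB1.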

[6] = system: receptors, monoamine transporters, ABC proteins, and hERG channel; assay: Off-target panel; details: 10 μM
[7] = system: Ca2+-activated Cl− secretion in bronchial epithelia; assay: Ca2+-activated Cl− secretion elicited by UTP; assay type: cell-based, human; details: UTP 100 μM; ARN23765 10 nM, VX-809 1 μM, 24 hr
Method in brief: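 Primary bronchial epithelial cells came from lung-transplant bronchi and were differentiated on porous inserts, then kept 2–3 weeks under air-liquid culture. Correctors or DMSO were given in basolateral medium. Epithelia were mounted in a vertical diffusion chamber, bicarbonate saline (126 mM NaCl, 24 mM NaHCO3, 10 mM glucose) both sides, gassed 5% CO2:95% air, 37°C. Voltage was clamped and short-circuit current recorded. ENaC was blocked with amiloride (10 μM).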

[8] = biological target: ABC-B1 (MDR1, P-glycoprotein) (Homo sapiens, UniProt P08183); assay: ABC transporter inhibition, ABC-B1; assay type: in vitro ADME
Sequence of ABC-B1 (MDR1, P-glycoprotein) (P08183 whole entry, species assumed): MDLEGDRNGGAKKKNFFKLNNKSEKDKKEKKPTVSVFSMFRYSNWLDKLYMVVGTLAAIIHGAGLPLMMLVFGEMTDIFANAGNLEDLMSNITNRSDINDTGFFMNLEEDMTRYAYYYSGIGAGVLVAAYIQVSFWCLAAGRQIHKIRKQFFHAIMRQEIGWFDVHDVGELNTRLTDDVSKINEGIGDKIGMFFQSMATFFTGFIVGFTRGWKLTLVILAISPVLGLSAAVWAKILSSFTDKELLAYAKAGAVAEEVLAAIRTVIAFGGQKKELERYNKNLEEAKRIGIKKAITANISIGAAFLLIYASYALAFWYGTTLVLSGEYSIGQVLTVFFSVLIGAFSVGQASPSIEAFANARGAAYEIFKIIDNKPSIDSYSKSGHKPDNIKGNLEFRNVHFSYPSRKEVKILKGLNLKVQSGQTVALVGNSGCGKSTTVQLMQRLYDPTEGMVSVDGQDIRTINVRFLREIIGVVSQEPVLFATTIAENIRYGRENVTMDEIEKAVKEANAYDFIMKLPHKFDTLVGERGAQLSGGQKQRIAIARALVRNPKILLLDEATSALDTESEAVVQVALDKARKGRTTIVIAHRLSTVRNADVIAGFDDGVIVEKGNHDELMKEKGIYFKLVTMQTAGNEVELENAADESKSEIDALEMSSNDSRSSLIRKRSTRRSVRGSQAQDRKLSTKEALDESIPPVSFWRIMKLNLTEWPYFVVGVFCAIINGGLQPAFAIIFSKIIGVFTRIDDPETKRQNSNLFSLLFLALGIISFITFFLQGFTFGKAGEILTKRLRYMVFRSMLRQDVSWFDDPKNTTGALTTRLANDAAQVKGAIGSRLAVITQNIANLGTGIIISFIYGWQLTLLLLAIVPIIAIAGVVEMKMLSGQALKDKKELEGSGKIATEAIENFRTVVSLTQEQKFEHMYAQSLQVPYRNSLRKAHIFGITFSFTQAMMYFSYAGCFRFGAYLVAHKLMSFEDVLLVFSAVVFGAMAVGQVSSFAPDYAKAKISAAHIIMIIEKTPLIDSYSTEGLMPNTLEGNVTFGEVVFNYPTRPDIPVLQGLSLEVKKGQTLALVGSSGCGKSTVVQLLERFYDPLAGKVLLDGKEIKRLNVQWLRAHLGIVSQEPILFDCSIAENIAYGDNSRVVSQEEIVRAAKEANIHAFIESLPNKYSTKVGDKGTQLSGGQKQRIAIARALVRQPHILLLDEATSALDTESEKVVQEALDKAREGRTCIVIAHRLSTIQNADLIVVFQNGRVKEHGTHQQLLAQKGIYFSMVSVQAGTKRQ

[9] = biological target: ABC-C2 (multidrug resistance-associated protein 2) (Homo sapiens, UniProt Q92887); assay: ABC transporter inhibition, ABC-C2; assay type: in vitro ADME; details: read-out: inhibition of ABC-C2
Sequence of ABC-C2 (multidrug resistance-associated protein 2) (Q92887 whole entry, species assumed): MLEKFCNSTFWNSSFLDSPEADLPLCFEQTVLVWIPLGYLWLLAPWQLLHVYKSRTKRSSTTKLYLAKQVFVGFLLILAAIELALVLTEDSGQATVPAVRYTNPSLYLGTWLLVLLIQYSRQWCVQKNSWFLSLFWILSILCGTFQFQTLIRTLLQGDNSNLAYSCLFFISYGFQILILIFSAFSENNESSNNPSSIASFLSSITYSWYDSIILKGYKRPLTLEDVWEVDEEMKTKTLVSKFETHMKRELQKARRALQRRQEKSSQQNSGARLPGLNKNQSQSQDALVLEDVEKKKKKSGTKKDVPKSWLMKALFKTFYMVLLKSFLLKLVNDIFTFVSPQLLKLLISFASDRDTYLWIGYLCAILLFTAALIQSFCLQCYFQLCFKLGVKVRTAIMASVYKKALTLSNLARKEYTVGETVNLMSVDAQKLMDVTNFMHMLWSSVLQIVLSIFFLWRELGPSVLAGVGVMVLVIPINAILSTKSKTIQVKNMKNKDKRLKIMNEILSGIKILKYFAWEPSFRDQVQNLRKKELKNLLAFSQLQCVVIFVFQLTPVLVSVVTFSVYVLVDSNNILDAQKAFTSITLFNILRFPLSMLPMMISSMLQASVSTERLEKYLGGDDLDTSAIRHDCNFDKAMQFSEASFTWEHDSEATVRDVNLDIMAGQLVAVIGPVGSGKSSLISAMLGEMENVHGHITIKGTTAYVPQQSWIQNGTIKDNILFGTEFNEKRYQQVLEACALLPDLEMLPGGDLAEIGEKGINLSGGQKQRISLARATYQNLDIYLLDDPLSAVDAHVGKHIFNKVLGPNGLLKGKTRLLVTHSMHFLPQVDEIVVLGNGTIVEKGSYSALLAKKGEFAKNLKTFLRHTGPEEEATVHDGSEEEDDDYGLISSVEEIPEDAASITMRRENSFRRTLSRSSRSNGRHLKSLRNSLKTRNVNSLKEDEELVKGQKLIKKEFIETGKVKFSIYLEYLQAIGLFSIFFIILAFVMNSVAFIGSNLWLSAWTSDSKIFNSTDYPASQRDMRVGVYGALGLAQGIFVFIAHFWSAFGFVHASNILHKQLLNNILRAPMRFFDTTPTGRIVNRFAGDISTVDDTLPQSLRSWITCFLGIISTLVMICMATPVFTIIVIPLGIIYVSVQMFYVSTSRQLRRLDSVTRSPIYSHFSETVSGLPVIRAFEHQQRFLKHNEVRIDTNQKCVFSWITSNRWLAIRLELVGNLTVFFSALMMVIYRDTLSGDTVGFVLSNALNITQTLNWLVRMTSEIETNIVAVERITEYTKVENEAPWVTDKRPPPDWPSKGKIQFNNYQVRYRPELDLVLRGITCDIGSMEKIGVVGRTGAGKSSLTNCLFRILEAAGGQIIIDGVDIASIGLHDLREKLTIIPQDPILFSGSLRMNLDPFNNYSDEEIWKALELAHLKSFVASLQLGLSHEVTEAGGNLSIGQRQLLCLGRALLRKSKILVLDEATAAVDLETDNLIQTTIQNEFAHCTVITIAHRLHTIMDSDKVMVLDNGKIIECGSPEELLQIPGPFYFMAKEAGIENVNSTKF

**Q.** How did the “increase of half-life of mature CFTR (band C)” value [1] turn out when `CN(C(=O)c1cccc(-n2nc(C(F)(F)F)c3c2[C@@H](Oc2ccc(C(=O)O)cc2)CCC3)c1)c1ccc2c(c1)OC(F)(F)O2` [ARN23765] was run?
**A.** threefold

**Q.** And the “pH of the apical fluid, combination of ARN23765 and 4172” value ([2]; ARN23765 10 nM plus 4172 10 μM)?
**A.** further increased pH to a level significantly higher than that measured with each corrector alone

**Q.** What about the “pH of the apical fluid, single corrector” value ([2]; ARN23765 10 nM, 4172 10 μM, versus control-treated cells) of the same molecule?
**A.** significant increase in pH

**Q.** And the “F508del-CFTR function, ∆Ieq” value ([3]; cells from four patients with F508del/F508del, 24 hours)?
**A.** markedly increased F508del-CFTR function, with results comparable to those of VX-809 (1 μM)

**Q.** What about the “F508del-CFTR function, ∆Ieq” value ([3]; epithelia from two patients with a single copy of F508del and a premature stop codon (R553X and G542X)) of the same molecule?
**A.** notably effective

**Q.** What about the “wild-type CFTR function, ∆Ieq” value ([3]; non-CF epithelia, ARN23765 10 nM, VX-809 1 μM) of the same molecule?
**A.** elicited a significant increase of wild-type CFTR function

**Q.** What about the “F508del-CFTR activity (QR) of the ARN23765/VX-809 combination” value ([4]; CFBE41o− cells, VX-809 1 μM, ARN23765 10 nM, or both) of the same molecule?
**A.** no additive effect

**Q.** And the EC50 ([4]; Homo sapiens, CFBE41o-, 24 h)?
**A.** 0.4 nM

**Q.** What about the “resistance to thermoaggregation of mature CFTR” value [5] of the same molecule?
**A.** significantly increased the resistance to thermoaggregation of mature CFTR

**Q.** And the “effects on a panel of relevant biological targets” value [6]?
**A.** no alerting effects

**Q.** And the “Ca2+-activated Cl− secretion” value [7]?
**A.** unaffected

**Q.** What about the inhibition at 10 µM [8] of the same molecule?
**A.** 13%

**Q.** What about the inhibition at 10 µM [9] of the same molecule?
**A.** 27%
